The values below come from ChEMBL document CHEMBL1124186, “Synthesis and evaluation of tylosin-related macrolides modified at the aldehyde function: a new series of orally effective antibiotics” (1988).

≈ marks a conversion by molar mass, not a printed value.

By ED50 is commonly meant the dose at which the effect has come halfway, by size or by number of responders.

The test system of assay [1] is Haemophilus influenzae. As to the kind of experiment: In vitro antimicrobial activity against Haemophilus influenzae. Format: functional.
Assay [2] concerns Staphylococcus aureus. As to the kind of experiment: In vitro antimicrobial activity against Staphylococcus aureus X1. It is filed as functional.
Assay [3] concerns Streptococcus pyogenes. The assay is described as follows: (§1) In vitro antimicrobial activity against Streptococcus pyogenes C203. It is filed as functional.
Assay [4] relates to Streptococcus pyogenes. As to the kind of experiment: In vivo effective dose against experimental infections in rodent caused by Streptococcus pyogenes C203 when administered orally. The following applies: po. Format: functional.
Assay [5] concerns Enterococcus faecium. As to the kind of experiment: In vitro antimicrobial activity against Streptococcus faecium X66. Format: functional, streptococcus fae-cium.
Assay [6] has as its system Streptococcus pyogenes. The assay is described as follows: […] effective dose against Streptococcus pyogenes C203 when administered sc. Format: functional. The gist of the method: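 Infected mice (S. pyogenes C203) were treated subcutaneously 1 and 5 h postinfection with 0.25 mL of antibiotic in 10% aqueous ethanol, with tartaric acid added when needed to dissolve it. A range of concentrations was given. The value is the ED50 expressed as mg/kg × 2.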

Assay [7] concerns Streptococcus pyogenes. The assay is described as follows: In vivo effective dose against experimental infections in rodent caused by Streptococcus pyogenes C203 when administered sc. It is filed as functional.
The test system of assay [8] is Staphylococcus epidermidis. As to the kind of experiment: In vitro antimicrobial activity against Staphylococcus epidermidis EPI1. Format: functional.
Assay [9] relates to Streptococcus pyogenes. Described as §1. It is filed as functional. The source holds these as a separate data set.
Assay [10] deals with Streptococcus pyogenes. As to the kind of experiment: […] effective dose against Streptococcus pyogenes C203 when administered orally. The conditions noted are these: po. It is filed as functional.
Assay [11] relates to Streptococcus pneumoniae. As to the kind of experiment: In vitro antimicrobial activity against Streptococcus pneumoniae. Format: functional.
Assay [12] deals with Streptococcus pyogenes. The assay is described as follows: In vivo effective dose against experimental infections in rodent caused by Streptococcus pyogenes C203 when administered subcutaneously. The conditions noted are these: sc. It is filed as functional.

Consider `CC[C@H]1OC(=O)C[C@@H](O)[C@H](C)[C@@H](O[C@@H]2O[C@H](C)[C@@H](O[C@H]3C[C@@](C)(O)[C@@H](O)[C@H](C)O3)[C@H](N(C)C)[C@H]2O)[C@@H](CC=O)C[C@@H](C)C(=O)/C=C/C(C)=C/[C@@H]1CO[C@@H]1O[C@H](C)[C@@H](O)[C@@H](O)[C@H]1OC` [MACROCIN], for which the MIC in [1] was determined as 16 µg/mL (≈ 17.7 µM); in assay [2], 0.5 µg/mL (≈ 0.554 µM); in assay [3], 0.25 µg/mL (≈ 0.277 µM); in assay [5], 2 µg/mL (≈ 2.22 µM); in assay [8], 1 µg/mL (≈ 1.11 µM); in assay [9] it was 0.25 µg/mL (≈ 0.277 µM). This compound also showed an MIC in [11] of 1 µg/mL (≈ 1.11 µM). Also, the ED50 in assay [4] is 71 mg/kg; in assay [6] it was less than 1.2 mg/kg; in [7], 1.9 mg/kg; in [10], more than 80 mg/kg.
Regarding `CC[C@H]1OC(=O)C[C@@H](O)[C@H](C)[C@@H](O[C@@H]2O[C@H](C)[C@@H](O[C@H]3C[C@@](C)(O)[C@@H](O)[C@H](C)O3)[C@H](N(C)C)[C@H]2O)[C@@H](CCO)C[C@@H](C)C(=O)/C=C/C(C)=C/[C@@H]1CO[C@@H]1O[C@H](C)[C@@H](O)[C@@H](O)[C@H]1OC`, the MIC in assay [1] is more than 128 µg/mL; in assay [2], 16 µg/mL (≈ 17.7 µM); in [5] it was 128 µg/mL (≈ 142 µM); in assay [8], 4 µg/mL (≈ 4.42 µM); in assay [9], 4 µg/mL (≈ 4.42 µM); in assay [11], 32 µg/mL (≈ 35.4 µM). The median effective dose (ED50) in assay [12] is more than 10 mg/kg; in assay [4], more than 100 mg/kg.
